# ChEMBL document CHEMBL1155646, “Kinmoonosides A-C, three new cytotoxic saponins from the fruits of Acacia concinna, a medicinal plant collected in myanmar” (2000)
# System: HT-1080
# Assay: Cytotoxicity against human HT1080 cells by 3-(4,5-dimethylthiazol-2-yl)-[…] bromide assay
# Format: functional
# Conditions: read-out: ED50 (the source's name)
# Outline: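 Human HT-1080 fibrosarcoma cells were tested in a standard tetrazolium (MTT) viability assay following an earlier published protocol. Potency was reported as ED50, given in µg/mL and also converted to µM.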
row,SMILES,EC50
1,C[C@H]1O[C@@H](OC[C@H]2O[C@@H](O[C@H]3CC[C@]4(C)[C@H]5CC=C6[C@@H]7CC(C)(C)[C@@H](O)C[C@]7(C(=O)O)[C@H](O)C[C@@]6(C)[C@]5(C)CC[C@H]4C3(C)C)[C@H](O[C@@H]3O[C@H](CO)[C@@H](O)[C@H](O)[C@H]3O)[C@@H](O)[C@@H]2O)[C@H](O[C@@H]2OC[C@@H](O)[C@H](O)[C@H]2O)[C@@H](O)[C@H]1O,> 100 µg/mL
2,C=CC1(C)CCC(C(CO)C(=O)O)O1 (centres undefined),> 100 µg/mL
3,C=CC(C)(O)CC/C=C(\CO)C(=O)O[C@H]1[C@H](O)[C@@H](O)C(O)O[C@@H]1C (some centres undefined),> 100 µg/mL
4,C=CC(C)(CC/C=C(\CO)C(=O)O)O[C@@H]1O[C@H](C)[C@@H](O)[C@H](O)[C@H]1O (some centres undefined),> 100 µg/mL
5,CC1(C)C[C@H]2C3=CC[C@@H]4[C@@]5(C)CC[C@H](O[C@@H]6O[C@H](CO[C@@H]7OC[C@H](O)[C@H](O)[C@H]7O[C@@H]7OC[C@@H](O)[C@H](O)[C@H]7O)[C@@H](O)[C@H](O)[C@H]6O[C@@H]6O[C@H](CO)[C@@H](O)[C@H](O)[C@H]6O)C(C)(C)[C@@H]5CC[C@@]4(C)[C@]3(C)C[C@@H](O)[C@@]23C[C@@H]1OC3=O,> 100 µg/mL
6,C=CC(C)(O)CC/C=C(\CO)C(=O)O[C@H]1C[C@]2(C(=O)O[C@@H]3O[C@H](CO)[C@@H](O)[C@H](O)[C@H]3O[C@@H]3O[C@@H](C)[C@H](O[C@H]4O[C@@H](CO)[C@H](O)[C@H]4O)[C@@H](O[C@@H]4O[C@H](CO)[C@@H](O)[C@H](O)[C@H]4O)[C@H]3O)[C@H](O)C[C@]3(C)C(=CC[C@@H]4[C@@]5(C)CC[C@H](O[C@@H]6O[C@H](CO[C@@H]7OC[C@H](O)[C@H](O)[C@H]7O)[C@@H](O)[C@H](O)[C@H]6O[C@@H]6O[C@H](CO)[C@@H](O)[C@H](O)[C@H]6O)C(C)(C)[C@@H]5CC[C@]43C)[C@@H]2CC1(C)C (some centres undefined),2.83 µM
7,CC1(C)C[C@H]2C3=CC[C@@H]4[C@@]5(C)CC[C@H](O[C@@H]6O[C@H](CO[C@@H]7OC[C@H](O)[C@H](O)[C@H]7O)[C@@H](O)[C@H](O)[C@H]6O[C@@H]6O[C@H](CO)[C@@H](O)[C@H](O)[C@H]6O)C(C)(C)[C@@H]5CC[C@@]4(C)[C@]3(C)C[C@@H](O)[C@@]2(C(=O)O)C[C@@H]1O,> 100 µg/mL
8,CC(=O)N[C@H]1[C@H](O[C@H]2CC[C@]3(C)[C@H]4CC=C5[C@@H]6CC(C)(C)[C@@H](O)C[C@]6(C(=O)O)[C@H](O)C[C@@]5(C)[C@]4(C)CC[C@H]3C2(C)C)O[C@H](CO[C@@H]2OC[C@H](O)[C@H](O)[C@H]2O)[C@@H](O)[C@@H]1O,> 100 µg/mL
9,C=CC(C)(CC/C=C(\C)C(=O)O)O[C@@H]1O[C@H](C)[C@@H](O)[C@H](O)[C@H]1O (mixture of isomers),> 100 µg/mL
10,O=c1[nH]cc(F)c(=O)[nH]1 [FLUOROURACIL],8 µM
11,C=CC(C)(O)CC/C=C(\CO)C(=O)O[C@H]1[C@H](O)[C@@H](O)[C@H](O[C@](C)(C=C)CC/C=C(\CO)C(=O)O[C@H]2C[C@]3(C(=O)O[C@@H]4O[C@H](CO)[C@@H](O)[C@H](O)[C@H]4O[C@@H]4O[C@@H](C)[C@H](O[C@H]5O[C@@H](CO)[C@H](O)[C@H]5O)[C@@H](O[C@@H]5O[C@H](CO)[C@@H](O)[C@H](O)[C@H]5O)[C@H]4O)[C@H](O)C[C@]4(C)C(=CC[C@@H]5[C@@]6(C)CC[C@H](O[C@@H]7O[C@H](CO[C@@H]8OC[C@H](O)[C@H](O)[C@H]8O)[C@@H](O)[C@H](O)[C@H]7O[C@@H]7O[C@H](CO)[C@@H](O)[C@H](O)[C@H]7O)C(C)(C)[C@@H]6CC[C@]54C)[C@@H]3CC2(C)C)O[C@@H]1C (some centres undefined) [KINMOONOSIDE B],0.91 µM
12,C=CC(C)(O)CC/C=C(\CO)C(=O)O[C@H]1[C@H](O)[C@@H](O)[C@H](O[C@@](C)(C=C)CC/C=C(\CO)C(=O)O[C@H]2C[C@]3(C(=O)O[C@@H]4O[C@H](CO)[C@@H](O)[C@H](O)[C@H]4O[C@@H]4O[C@@H](C)[C@H](O[C@H]5O[C@@H](CO)[C@H](O)[C@H]5O)[C@@H](O[C@@H]5O[C@H](CO)[C@@H](O)[C@H](O)[C@H]5O)[C@H]4O)[C@H](O)C[C@]4(C)C(=CC[C@@H]5[C@@]6(C)CC[C@H](O[C@@H]7O[C@H](CO[C@@H]8OC[C@H](O)[C@H](O)[C@H]8O)[C@@H](O)[C@H](O)[C@H]7O[C@@H]7O[C@H](CO)[C@@H](O)[C@H](O)[C@H]7O)C(C)(C)[C@@H]6CC[C@]54C)[C@@H]3CC2(C)C)O[C@@H]1C (some centres undefined) [KINMOONOSIDES A],0.7 µM
13,C=CC(C)(O)CC/C=C(\C)C(=O)O (centres undefined) [MENTHIAFOLIC ACID],> 100 µg/mL
14,CC(=O)N[C@H]1[C@H](O[C@H]2CC[C@]3(C)[C@H]4CC=C5[C@@H]6CC(C)(C)[C@@H](O)C[C@]6(C(=O)O)[C@H](O)C[C@@]5(C)[C@]4(C)CC[C@H]3C2(C)C)O[C@H](CO[C@@H]2OC[C@H](O)[C@H](O)[C@H]2O[C@@H]2OC[C@@H](O)[C@H](O)[C@H]2O)[C@@H](O)[C@@H]1O [PROSAPOGENIN 2],> 100 µg/mL
